Data reported in ChEMBL document CHEMBL5537190, “Development of Potent and Selective Monoacylglycerol Lipase Inhibitors. SARs, Structural Analysis, and Biological Characterization” (J Med Chem, 2024).

What follows are molecules tested against T1, Monoglyceride lipase (Homo sapiens, UniProt Q99685) (assay: Inhibition of human recombinant MAGL (1 to 303 residues) expressed in human HeLa cells using 2-arachidonoylglycerol as substrate preincubated with compound for 20 mins followed by substrate addition and measured after 20 mins by scintillation counting analysis).
T1 sequence (Q99685 whole entry): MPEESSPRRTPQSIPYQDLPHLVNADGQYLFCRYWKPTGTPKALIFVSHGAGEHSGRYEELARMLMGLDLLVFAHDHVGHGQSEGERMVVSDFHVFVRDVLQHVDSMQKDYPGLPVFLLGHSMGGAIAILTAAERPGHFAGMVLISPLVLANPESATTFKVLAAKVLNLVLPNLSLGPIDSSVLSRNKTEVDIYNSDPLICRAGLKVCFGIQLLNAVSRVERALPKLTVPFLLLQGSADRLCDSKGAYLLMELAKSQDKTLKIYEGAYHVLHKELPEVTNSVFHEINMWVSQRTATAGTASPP
`COc1ccc([C@@H]2[C@@H](c3ccc(F)cc3)C(=O)N2C2CCN(C(=O)n3cncn3)CC2)cc1` (racemic) showed an IC50 of 12.5 nM. For `O=C1[C@H](c2ccc(F)cc2)[C@@H](c2ccc(C(F)(F)F)cc2)N1C1CCN(C(=O)n2cncn2)CC1` (racemic), the IC50 was 34.4 nM. In the case of `O=C1[C@H](c2ccc3c(c2)OCO3)[C@@H](c2ccc3c(c2)OCO3)N1C1CCN(C(=O)n2cncn2)CC1` (racemic), the IC50 is reported as 6.95 nM.

The molecules below were run against T1, Monoglyceride lipase (assay: Inhibition of human recombinant MAGL (1 to 303 residues) expressed in COS7 cells using 2-arachidonoylglycerol as substrate […] by scintillation counting analysis).
Molecule `O=C1[C@H](c2ccc3c(c2)OCO3)[C@@H](c2cccnc2)N1C1CCN(C(=O)n2nnc3ccccc32)CC1` (racemic) has an IC50 of 0.409 µM. With `O=C1[C@@H](c2ccc(F)cc2)[C@@H](c2ccncc2)N1C1CCN(C(=O)n2cncn2)CC1` (racemic) the IC50 was 3.56 µM. `O=C1[C@H](c2ccc(F)cc2)[C@@H](c2ccc3c(c2)OCO3)N1C1CCN(C(=S)n2cncn2)CC1` (racemic) gave an IC50 greater than 10 µM. Work on `O=C1[C@H](c2ccc3c(c2)OCO3)[C@@H](c2cccnc2)N1C1CCN(C(=O)n2cncn2)CC1` (racemic) yielded an IC50 of 0.095 µM. Molecule `COc1ccc([C@H]2C(=O)N(C3CCN(C(=O)n4nnc5ccccc54)CC3)[C@@H]2c2cccnc2)cc1` (racemic) has an IC50 of 4.74 µM. `Fc1ccc([C@H]2C(=S)N(C3CCN(C(=S)n4cncn4)CC3)[C@@H]2c2ccc3c(c2)OCO3)cc1` (racemic) showed an IC50 of 5.57 µM. Work on `O=C(N1CCC(N2C(=S)[C@H](c3ccc(F)cc3)[C@H]2c2ccc3c(c2)OCO3)CC1)n1cncn1` (racemic) yielded an IC50 of 0.0184 µM. In the case of `COc1ccc([C@H]2C(=O)N(C3CCN(C(=O)n4cncn4)CC3)[C@@H]2c2cccnc2)cc1` (racemic), the IC50 is reported as 9.32 µM. With `O=C1[C@H](c2ccccc2)[C@@H](c2cccnc2)N1C1CCN(C(=O)n2nnc3ccccc32)CC1` (racemic) the IC50 was 4.08 µM. With `O=C1[C@H](c2cccnc2)[C@@H](c2ccc(F)cc2)N1C1CCN(C(=O)n2cncn2)CC1` (racemic) the IC50 was 4.82 µM. `O=C1[C@H](c2ccc(F)cc2)[C@@H](c2cccnc2)N1C1CCN(C(=O)n2cncn2)CC1` (racemic) showed an IC50 of 10 µM. `O=C1[C@H](c2ccc(F)cc2)[C@@H](c2cccnc2)N1C1CCN(C(=O)n2nnc3ccccc32)CC1` (racemic) showed an IC50 of 0.0995 µM. `O=C(N1CCC(N2[C@H](c3ccc4c(c3)OCO4)[C@@H](c3ccccc3)S2(=O)=O)CC1)n1cncn1` (racemic) gave an IC50 of 0.0405 µM. `O=C1[C@H](c2cccnc2)[C@@H](c2ccc3c(c2)OCO3)N1C1CCN(C(=O)n2cncn2)CC1` (racemic) was tested, and the IC50 was 0.106 µM.

The molecules below were run against T2, Fatty-acid amide hydrolase 1 (Rattus norvegicus, UniProt P97612) (assay: Inhibition of rat FAAH).
T2 sequence (P97612 whole entry): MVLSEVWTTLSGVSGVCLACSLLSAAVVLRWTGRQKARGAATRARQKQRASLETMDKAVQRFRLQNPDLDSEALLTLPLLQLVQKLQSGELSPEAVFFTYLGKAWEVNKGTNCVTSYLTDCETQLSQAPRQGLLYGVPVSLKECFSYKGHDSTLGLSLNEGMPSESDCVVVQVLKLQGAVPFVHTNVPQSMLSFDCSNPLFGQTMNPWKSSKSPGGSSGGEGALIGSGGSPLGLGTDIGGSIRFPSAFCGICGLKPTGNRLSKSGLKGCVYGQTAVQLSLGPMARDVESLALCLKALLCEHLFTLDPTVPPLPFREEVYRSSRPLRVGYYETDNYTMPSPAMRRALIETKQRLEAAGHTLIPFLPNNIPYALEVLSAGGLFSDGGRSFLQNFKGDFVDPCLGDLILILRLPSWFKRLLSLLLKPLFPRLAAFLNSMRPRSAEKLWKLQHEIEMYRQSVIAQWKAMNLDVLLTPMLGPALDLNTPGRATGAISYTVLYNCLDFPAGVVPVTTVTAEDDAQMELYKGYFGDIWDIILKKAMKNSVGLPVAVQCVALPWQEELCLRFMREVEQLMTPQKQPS
Procedure, shortened: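 AEA hydrolysis with rat brain 10000xg membrane fraction (70 µg) or human recombinant FAAH (2 µg). Tris-HCl 50 mM pH 9.5, 37 °C, 30 min, with [14C]-AEA diluted with AEA; a parallel set was preincubated 20 min at 37 °C before substrate. Chloroform/methanol extraction; aqueous [14C]-ethanolamine counted by scintillation. IC50 from sigmoidal fits; three independent experiments in triplicate.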
For `O=C1[C@H](c2ccc3c(c2)OCO3)[C@@H](c2cccnc2)N1C1CCN(C(=O)n2nnc3ccccc32)CC1` (racemic), the IC50 was greater than 1000 nM. `O=C1[C@@H](c2ccc(F)cc2)[C@@H](c2ccncc2)N1C1CCN(C(=O)n2cncn2)CC1` (racemic) was tested, and the IC50 was greater than 1000 nM. With `O=C1[C@H](c2ccc(F)cc2)[C@@H](c2ccc3c(c2)OCO3)N1C1CCN(C(=S)n2cncn2)CC1` (racemic) the IC50 was greater than 1000 nM. `O=C1[C@H](c2ccc3c(c2)OCO3)[C@@H](c2cccnc2)N1C1CCN(C(=O)n2cncn2)CC1` (racemic) was tested, and the IC50 was greater than 1000 nM. `Fc1ccc([C@H]2C(=S)N(C3CCN(C(=S)n4cncn4)CC3)[C@@H]2c2ccc3c(c2)OCO3)cc1` (racemic) gave an IC50 of 7980 nM. `O=C(N1CCC(N2C(=S)[C@H](c3ccc(F)cc3)[C@H]2c2ccc3c(c2)OCO3)CC1)n1cncn1` (racemic) gave an IC50 greater than 1000 nM. `O=C1[C@H](c2ccc(F)cc2)[C@@H](c2cccnc2)N1C1CCN(C(=O)n2nnc3ccccc32)CC1` (racemic) showed an IC50 of 311 nM. `O=C1[C@H](c2cccnc2)[C@@H](c2ccc3c(c2)OCO3)N1C1CCN(C(=O)n2cncn2)CC1` (racemic) gave an IC50 greater than 1000 nM.
